Experimental findings from the EternaBench riboswitch data are described below.

For this data set, the system named is MS2 coat protein. Kind of data set: apparent Kd, MS2 coat protein; higher = weaker binding; RNA-MaP array; FMN 200 µM where present. The procedure, abridged:
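Designs were transcribed by stalled E. coli RNA polymerase on Illumina sequencing-chip clusters. They were titrated with SNAP-549-labelled MS2 coat protein from 0.7 or 1.5 nM, doubling to 3 µM, without and then with constant ligand. Buffer: 100 mM Tris-HCl pH 7.5, 80 mM KCl, 4 mM MgCl2, BSA, DTT, yeast tRNA, Tween-20. Green signal was normalised to red-channel RNA signal and control-cluster median Fmax. Apparent Kd is the median of filtered per-cluster binding-curve fits.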

[1] abbreviates: designed as: OFF switch for flavin mononucleotide, no ligand.
Setting [2] is: ligand present: flavin mononucleotide, designed as: OFF switch for flavin mononucleotide.
Where [3] appears, read: designed as: ON switch for flavin mononucleotide, no ligand.
Where [4] appears, read: ligand present: flavin mononucleotide, designed as: ON switch for flavin mononucleotide.

Regarding “ACGCGAUGGGAGAAGGUACUUUAAGAAUUUUUCACAUGAGGAUCACCCAUGUAAGGAUAUCCCAUCGUUAAAUAUUAUACAGCA”, the “apparent Kd” value runs as follows: under setting [1], 5.07 nM; under setting [2], 4.82 nM.

In the case of “GUACCUUAUGAGAAGGCGAUCAUAAAACGUGAUCGAGGAUAUCAUGUAAACAUGAGGAUCACCCAUGUAUGGGUAUUAUGGUAC”, the “apparent Kd” value is, setting by setting: under setting [3], 61.7 nM; under setting [4], 18.4 nM.

As for “GCAUGUGUGUAAGGAUAUGCAUCACUGAGAAAUUUAGUGAGGAAGAUCACAUGAGGAUCACCCAUGUAGAAGGUACACACGUGC”, the “apparent Kd” value under setting [1] is 8.01 nM and the “apparent Kd” value under setting [2] was determined as 56.9 nM.

Take “AGCUGUGGCCGAGGAUAUCUGUUCCAUAAAACCGAAAUAUAAUCGGACAUGAGGAUCACCCAUGUAGAGAAGGCGGUCUCAGCA”: the “apparent Kd” value by setting is: under setting [1], 23.9 nM; under setting [2], 26.4 nM.

“CAAUCUGCAGGAUAUACAUGAGGAUCACCCAUGUAAGGACAAUAAAUAAGAAGAAGAAGUAGAAGGGCAGACAA”: the “apparent Kd” value was found to be 30.1 nM under setting [1] and 31.8 nM under setting [2].

For the sequence “GCGUGGAUAGCAGGAUAUAUGUUUCCUACAUGAGGAUCACCCAUGUAGGUGAUCAGCCGAGAAAAGUAGAAGGGCUAUCCAUGC”, the “apparent Kd” value reads like this: under setting [3], 16 nM; under setting [4], 13.4 nM.

With “UCAGAAGUCACAGGAUAUCCGGCGUAGCACACAGGAGAAGGGUGAUCACGAGCACAUGAGGAUCACCCAUGUGACAUUUGUGGG”, the “apparent Kd” value turned out to be 53.6 nM under setting [3] and 27.5 nM under setting [4].

With “AUAAAAGUAGGAUAUUGACUGAUCGACAUGAGGAUCACCCAUGUGGUGCUGUGCGGUAUUCAAGAAGGGCUAAAAU”, the “apparent Kd” value reads like this: under setting [1], 21.8 nM; under setting [2], 32.2 nM.

Regarding “ACAUGAGGAUCACCCAUGUAGAGUGAAGAAGGUAGAUACUUGUGACUCUCCCAUGUACAUAGGACUGAGGAUAUUCUAAUAAUU”, the “apparent Kd” value under setting [3] is 24.2 nM and the “apparent Kd” value under setting [4] was found to be 20.9 nM.

In the case of “UGGUACUAGGGAGGAUAUGUGAAGAUACAUGAGGAUCACCCAUGUUUAAGAAUGCCGAGAGGCAACUAGAAGGCCCUAGUACCU”, the “apparent Kd” value was 8.5 nM under setting [3] and 5.65 nM under setting [4].

On to “UUGCUGCGGAAGUUCGGCUCUCGCGAGGAUAUACCUACAGGGCCACAUGAGGAUCACCCAUGUACGUAGAAGGCGCGACAGAAA”, for which the “apparent Kd” value by setting is: under setting [1], 15.8 nM; under setting [2], 48 nM.

Regarding “GUGGAACAUGAGGAUCACCCAUGUGAGGAUAUAGGUUUUUGGGAAAAACUAGGAGAAACUAGAAGGCGCAAGAA”, the “apparent Kd” value was 29.4 nM under setting [1] and 27.6 nM under setting [2].

“CAUAUACAUGAGGAUCACCCAUGUGAGGAUAUGCUUUAUUAUUAUUAUUAUUAUUGUUGCAGAAGGUACAUUAC”: the “apparent Kd” value runs as follows: under setting [1], 24.2 nM; under setting [2], 20.6 nM.

With “AGCUAGUCAGGAUAUACGAAAAUGUCCGAAGCUGAGAAGGGACAUGAGGAUCACCCAUGUAGAAGGGACUAGCA”, the “apparent Kd” value runs as follows: under setting [1], 102 nM; under setting [2], 264 nM.

On to “ACAUAAAUUCGAGGAUAUCGGUGAAAUAAUCUACGAGAAGGCGAUAAUGGUUAUAGACUUAUAGACAUGAGGAUCACCCAUGUA”, for which the “apparent Kd” value is, setting by setting: under setting [3], 26.2 nM; under setting [4], 25.6 nM.

“CUGGAAUACAGACAUGAGGAUCACCCAUGUUUAAGGGAAGCACAGGAUAUGUCGACGCACCAUAGACAGAAGGGUGACUUGCUU”: the “apparent Kd” value came out at 49.4 nM under setting [3] and 24.8 nM under setting [4].

Consider “AAGGAUAGAGGAUAUACAUAGAUACAGAUUCGUGUAGAACUACAUGAGGAUCACCCAUGUAGAAGGCUAUCCUA”, for which the “apparent Kd” value reads like this: under setting [1], 16.8 nM; under setting [2], 46 nM.

On to “GUAGCAUACCGAGGAUAUUCAUAUCGUAAUCGAACAUGAGGAUCACCCAUGUGGCGAAAGCCUUGGGAGAAGGCGGAAUGCUAC”, for which the “apparent Kd” value turned out to be 360 nM under setting [3] and 25.9 nM under setting [4].

Consider “AUAGAAAGAUUAAUAUGAUUACAUGAGGAUCACCCAUGUAUAUAGGAUAUCGACGUCAAUGACGUCGAGAAGGAUAUACAUAAU”, for which the “apparent Kd” value reads like this: under setting [1], 27.6 nM; under setting [2], 90.4 nM.

Take “GGGUACAUCGGAGGAUAUCACGUAAAUACAUGAGGAUCACCCAUGUCGAUGGAGACAUCGGAGAUUGAGAAGGCCGAUGUACCG”: the “apparent Kd” value by setting is: under setting [3], 7.6 nM; under setting [4], 5.33 nM.
